Compounds with a hit are over-represented: about 12% of the library has one in this group of screens.
CHOP inh = inhibitors of CHOP promoter induction, primary screen, cell-based, unfolded protein response, luciferase reporter; CHO-K1 CHOP-promoter luciferase, tunicamycin-induced, 15-18 h; inhibition, % at 10 µM; 220,000 tested, 3.8% active;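 active means compounds that reduced the stress-induced luciferase reporter signal by more than about 70% of percent inhibition, limit read from the data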;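 further: 0% = tunicamycin plus vehicle and 100% = wells without tunicamycin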
L major viab = Leishmania major promastigote growth inhibition, primary screen. Leishmania major promastigotes, resazurin fluorescence viability. inhibition, % at 10 µM. 200,000 tested, 9% active. AID 1063, 2008; in the data active means inhibition above about 50%;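 further: promastigotes grown with compound for 44 hours at 28 °C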
Dynein transport = inhibitors of GR-EGFP nuclear translocation, primary screen, dynein cargo transport inhibitor project, imaging, high-content, 3617.4 mouse cells | test concentration mostly 20 µM; stimulated with dexamethasone, 1 µM; stronger effect = lower value | z-score, hits read low | 220,000 tested, 0.47% active | AID 1381, 2008;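 active means plate z-score of nuclear minus cytoplasmic receptor signal below a set negative limit, without overly bright fluorescence or cell loss, cut at about -3.5 in these data, passing the limit was not always enough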;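 further: z-score of nuclear minus cytoplasmic ring GR-EGFP intensity difference per well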
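medium = tetracycline-free induction medium containing charcoal-stripped FBS | probe or stimulus = dexamethasone, 1.0 µM final | timing = 48 h induction, then 1 h compound, then 30 min agonist, 37 °C | detection = automated 10x imaging of fixed Hoechst-stained cells | read-out basis = nuclear versus cytoplasmic GR-EGFP signal, averaged per well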
Autophagy mod = autophagy modulators in MEF cells, primary screen, imaging, high-content, MEF GFP-LC3; MEF GFP-LC3 puncta imaging; test concentration mostly 10 µM; calls only at 10 µM (by protocol); 190,000 tested, 0.98% active;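 active means percentage of spot-positive cells more than 3 SD above its plate mean, without a fluorescence outlier flag or 80% toxicity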;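 further: spot-positive cell cutoff set from DMSO-treated cells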
b-catenin transl = modulators of beta-catenin nuclear translocation, primary screen, imaging, HeLa cells, immunofluorescence, high-content. nuclear translocation activity, % at 5 µM. AID 1665, 2009. 190,000 tested, 0.3% active;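 active means nuclear translocation activity above 50% at 5 µM, with a well cell count of 50 or more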;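 further: per-cell ratio of nuclear to cytoplasmic median beta-catenin stain intensity; plate controls were DMSO negative control for no effect and GSK-3 inhibitor IX positive control for full effect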
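assay system = human HeLa cells, endogenous beta-catenin | times = compound treatment 24 h, 37°C, 5% CO2 | detection = Anti-beta-catenin immunofluorescence on PFA-fixed, Triton-permeabilized cells, DAPI nuclei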
MT stabilize HCS = microtubule stabilizers in HeLa cells, primary screen, imaging, high-content imaging. HeLa tubulin immunostaining HCS, 24 h; share of cells brighter than vehicle mean+2SD. % tubulin-high responders, % at 10 µM. 200,000 tested, 0.83% active. AID 2205, 2009;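 active means plate Z-score above 3 for both tubulin-high and condensed-nucleus cell shares, with cell loss under 80%, at 10 µM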;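 further: anti alpha tubulin signal scored within the nucleus-defined area of each cell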
An asterisk follows results filed as active; i = inactive; nt = no result given; + = active, no number.

SMILES	CHOP inh	L major viab	Dynein transport	Autophagy mod	b-catenin transl	MT stabilize HCS
CSc1cccc(CN2CCN(Cc3ccc(F)c(F)c3)C(CCO)C2)c1 (stereo not given)	4	79*	-0.22	i	-1	6
COc1ccc2[nH]cc(C=O)c2c1	10	-2	0.083	i	-2	2
Cc1cc(C)c2oc(-c3ccc(Cl)c(NC(=O)c4ccc(C#N)cc4F)c3)nc2c1	67	13	-0.56	+	0	4
COc1ccccc1-c1cc(C(F)(F)F)nc(N2CCOCC2)n1	72*	3	0.027	i	-2	6
N#C/C(=N/Nc1ccc(OC(F)(F)F)cc1)C(N)=S	74*	nt	-0.51	nt	-3	nt
CC1CCCCN1C(=O)C12CCC(C)(/C(=N/O)C1)C2(C)C (stereo not given)	-7	9	3.3	i	-6	3
Cc1cc(C)n(Cc2ccc(F)cc2)c(=O)c1C#N	-17	-4	0.31	i	1	4
Cc1ccc2c(CN3CCN(C(=O)c4ccco4)CC3)cc(=O)oc2c1C	19	6	-0.2	i	1	5
Brc1ccc2ncnc(NCc3ccco3)c2c1	56	55*	-0.59	i	-3	3
C=CCn1nc([N+](=O)[O-])nc1Sc1cccc2cccnc12	88*	58*	-1.2	i	2	5
COc1ccccc1/C(C)=N/NC(=S)NCc1ccccc1	24	3	-0.76	i	-3	3
CCO[C@@H]1OC(C(=O)N2CCN(Cc3ccc4c(c3)OCO4)CC2)=C[C@H](c2ccc3c(c2)OCO3)[C@H]1CCCO	1	-1	0.14	i	-3	5
CC1CCN(C(=O)COC(=O)c2ccc3c(c2)OCO3)CC1	19	-1	-1.2	i	-3	5
O=C1/C(=C/c2ccc(O)cc2)SC(=S)N1CC1CCCO1 (stereo not given)	19	nt	1.6	nt	0	nt
COc1ccc(-c2csc(NC3=NCCCCC3)n2)cc1	-6	88*	0.14	i	15	3
CC(C)(C)NC(=O)Cn1c(=O)c(=O)n(Cc2ccccc2)c2ccc(Cl)cc21	15	58*	0.21	i	1	2
Cc1cc(C(F)(F)F)c(C#N)c(SCC(=O)Nc2nc3cc(Br)ccc3s2)n1	-12	-3	0.51	+	0	6
CCN(CC)c1ccc(/C=N/NC(=O)c2cccc(S(=O)(=O)N3CCOCC3)c2)cc1	54	73*	-0.15	i	nt	2
CCC(c1nnc(SCC(=O)Nc2ccc(C(C)=O)cc2)n1C1CCCCC1)N(C)C (stereo not given)	10	61*	1	i	nt	5
COc1ccc(OC)c(S(=O)(=O)N(C)CC(=O)Nc2cc(Cl)ccc2OC)c1	21	100*	-0.99	i	0	1
COc1cc(CNC2CCCC2)cc(Cl)c1OCc1ccc(F)cc1	67	101*	-0.78	i	5	2
O=C(Nc1ccccc1)Nc1nnc(SCc2ccc(Cl)cc2)s1	90*	-6	0.4	i	-2	8
Cc1ccccc1NC(=O)c1ccc(-c2ccc(Cl)cc2Cl)o1	60	39	-0.38	i	nt	2
Cc1noc(C)c1COc1ccc(C(=O)OCc2nnc(-c3ccc(Cl)cc3)o2)cc1	12	1	0.85	i	1	2
COc1ccc(OC)c(-c2cc(C3CCN(c4ncccc4[N+](=O)[O-])CC3)[nH]n2)c1	42	21	-0.63	i	0	4
SMILES	CHOP inh	L major viab	Dynein transport	Autophagy mod	b-catenin transl	MT stabilize HCS
CN(Cc1ccccc1)C(=O)c1ccco1	0	-13	-0.2	i	-1	1
COc1ccc(N2CC(C(=O)N/N=C/c3ccc(C)cc3)CC2=O)cc1 (stereo not given)	-33	0	2	i	54*	21
CSc1ncccc1C(=O)Nc1ccc(S(=O)(=O)NC2=NCCCCC2)cc1	6	-1	0.34	i	1	3
Cc1cc(NC(=S)NC(=O)c2ccccc2)ccc1-c1cc2ccccc2oc1=O	27	35	0.17	i	0	15*
CC(=O)Cc1nsc(NC(=O)c2ccc(Br)o2)n1	0	-3	-0.72	i	-1	1
O=[N+]([O-])c1ccc(C2=Nc3cc(Cl)ccc3OC2)cc1	-28	-4	-1.6	i	-5	4
O=C(O)c1ccc(NC(=S)NC(=O)c2cccc(COc3ccccc3)c2)cc1	-5	-8	-0.51	i	0	1
CC1CC(C)CN(S(=O)(=O)c2ccc(C(=O)Nc3nnc(-c4cccs4)o3)cc2)C1 (stereo not given)	nt	100*	2.4	i	-2	i
O=C(CSc1nc2ccccc2c(=O)n1-c1ccccc1F)Nc1ccc2c(c1)CCC2	48	98*	-0.44	i	nt	3
Brc1ccc(CSc2nnc(-c3ccccn3)n2Cc2ccco2)cc1	47	10	-0.91	i	100*	31
Cc1ncc(CN2CCC(CO)(Cc3ccccc3)CC2)s1	10	89*	1.2	i	0	4
COc1cc(O)c(CC=C(C)C)c(O)c1C(=O)CCc1ccc(O)cc1	89*	nt	-0.93	nt	7	nt
CCn1c(SCC(=O)Nc2ccc(-c3nc4ccc(C)cc4s3)cc2)nnc1-c1ccccc1	16	-8	1.8	i	1	3
O=C(Nc1ccccc1C(=O)O)c1cccc(F)c1	nt	-8	0.58	i	nt	3
Cc1ccc(C2=NN(C(=O)CCC(=O)O)C(c3cn(-c4ccccc4)nc3-c3ccc(C)cc3)C2)cc1 (stereo not given)	95*	-2	-0.23	i	1	5
COC(=O)c1ccccc1NC(=O)Cn1c(=O)n(Cc2ccccc2)c(=O)c2c(C)c(C)sc21	67	89*	-0.25	i	nt	4
COC(=O)CSc1nc(C)cc(C(F)(F)F)c1C#N	0	2	-0.39	i	-1	2
CC(=O)c1cccc(NC(=O)COC(=O)COc2c(Cl)cc(Cl)c3ccc(C)nc23)c1	19	-6	-0.35	i	-1	6
Cc1ccnc(NC(=O)CSc2cc(=O)n(C)c3ccccc23)c1	32	-4	-0.35	+	4	3
O=C(CSc1nnc(-c2ccccc2)o1)Oc1ccc(Br)cc1	81*	4	-0.43	i	nt	1
COc1cnc(N(C)C)nc1Sc1ccc(Cl)cc1	33	-3	-0.38	i	1	4
CCOC(=O)c1ccccc1NC(=O)c1cncc(Br)c1	73*	-2	-0.38	i	2	3

Screening data (PubChem)
